An excerpt weighted towards active compounds, which were near 2.9% of everything screened.
CHO-K1 Ca PAM – nonselective activator or artifact in parental CHO-K1 calcium assay. 0.02% of 360,000 active. ATP EC20, Fluo-8 calcium fluorescence; 0% at ATP EC20, 100% at ATP max. AID 602247. activation, % at 3 µM;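 active = activation above the run cutoff, the mean activation of all test compounds plus 3 SD, cut at about 40% in these data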;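 also: peak over basal fluorescence ratio in a 140 s read after ATP addition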
M1 ag parental – M1 agonist counterscreen hit in parental CHO-K1 cells | Fluo-8 calcium fluorescence; scaled to maximal ATP response, vehicle zero | AID 602248 | 0.48% of 360,000 active | activation, % at 3 µM; in the data active = activation above about 15%;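 also: untransfected CHO-K1 host cells lacking M1 receptor as counterscreen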
OX1R antag-1 – blocks the human orexin 1 receptor. O43613. CHO/OX1R cells, Fluo-8 calcium fluorescence, orexin A. inhibition, % at 5 µM. 0.43% of 330,000 active. AID 434989;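 active = inhibition above its plate's threshold, mean inhibition of all tested compounds on the plate plus 3 SD, cut at about 37% in these data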;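 also: 0% = orexin A challenge wells and 100% = SB-334867-A antagonist wells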
Target sequence (O43613 whole entry, looked up): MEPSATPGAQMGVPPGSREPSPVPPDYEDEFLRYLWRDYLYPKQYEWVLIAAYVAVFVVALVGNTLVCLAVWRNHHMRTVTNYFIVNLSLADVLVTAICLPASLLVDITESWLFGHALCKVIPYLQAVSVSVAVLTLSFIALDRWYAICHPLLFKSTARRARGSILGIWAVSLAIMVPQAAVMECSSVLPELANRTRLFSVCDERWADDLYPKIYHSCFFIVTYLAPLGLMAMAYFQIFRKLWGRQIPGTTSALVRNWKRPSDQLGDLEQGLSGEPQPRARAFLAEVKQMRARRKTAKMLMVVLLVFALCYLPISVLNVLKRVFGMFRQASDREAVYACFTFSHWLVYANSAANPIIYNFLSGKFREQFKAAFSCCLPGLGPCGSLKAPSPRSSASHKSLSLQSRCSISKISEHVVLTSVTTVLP
CHO-K1 Ca antag – counter-screen for M1 antagonists: effect in parental CHO-K1 cells | 0.6% of 360,000 active | inhibition, % at 3 µM | ATP-induced calcium, Fluo-8 fluorescence | AID 602250;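 active = inhibition above a per-plate cutoff, the plate's mean sample inhibition plus 3 SD, cut at about 24% in these data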;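 also: 0% = DMSO plus EC80 ATP and 100% = DMSO alone without ATP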
OX1R antag-2 – OX1R (human) antagonism. O43613. OX1R-expressing cells, FRET antagonist read-out. inhibition, % at 6.6 µM. 1.8% of 330,000 active; in the data active = inhibition mostly above about 38%, no sharp cut-off; inactive = mostly below about 40%;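 also: 0% = agonist challenge alone and 100% = reference antagonist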
CHO parental Ca – counter-screen for OX1R antagonists: effect in parental CHO cells; 0.63% of 330,000 active; parental CHO-K1, ATP-induced calcium, Fluo-8 fluorescence; inhibition, % at 5.6 µM;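 active = inhibition above that plate's mean sample inhibition plus 3 SD, cut at about 26% in these data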;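 also: 0% = ATP-challenged DMSO wells and 100% = DMSO wells without ATP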
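Material: Parental CHO cells | Reagent: ATP | Compound dosing: Single nominal dose of 5.6 µM per compound | Detection: Intracellular calcium via Fluo-8 no-wash fluorescent dye | Read-out: % inhibition of ATP-induced calcium mobilization | Benchmarks: Low control ATP plus DMSO, high control DMSO only | Replicates: Singlicate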
OX1R HTRF confirm – OX1R (human) antagonism, HTRF confirmed. shares compounds with OX1R antag-2. OX1R-expressing cells, HTRF antagonist assay. inhibition, % at 6.6 µM. 49% of 1,800 active; in the data active = inhibition above about 55%;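 also: CHO cells expressing OX1R stimulated with orexin A at about EC80; 0% = agonist challenge alone and 100% = reference antagonist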
CHO-K1 HTRF cnt – signal in parental CHO-K1 cells, OX1R antagonist counter-screen | 48% of 1,800 active | HTRF counterscreen | inhibition, % at 6.6 µM | shares compounds with OX1R antag-2; in the data active = inhibition above about 17%;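 also: 0% = agonist challenge with vehicle and 100% = vehicle alone without agonist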
The depositor's hits bear a star; . = no result given; + = active, no number.

SMILES	CHO-K1 Ca PAM	M1 ag parental	OX1R antag-1	CHO-K1 Ca antag	OX1R antag-2	CHO parental Ca	OX1R HTRF confirm	CHO-K1 HTRF cnt
Cc1ccc(C(=O)Oc2cccc(NC(=O)c3cccs3)c2)cc1S(=O)(=O)N1CCOCC1	5	3	21	0	79*	16	32	10
CCCCNC(=O)C1(C)CCN1C(=O)c1ccc2ccccc2n1 (stereo not drawn)	5	0	.	22	.	.	.	.
CN(C(=O)c1ccc(-c2nn(C)c(=O)c3ccccc23)cc1)C1CCCCC1	-12	6	-37	-16	22	-19	.	.
Cc1c(NC(=O)c2cc3ccccc3o2)cccc1-n1cnnn1	8	1	.	-6	.	.	.	.
C=CCSc1nnc2c(n1)OC(c1cccnc1)Nc1ccccc1-2 (stereo not drawn)	-5	0	-4	8	78*	-12	22	8
O=C(/C=C/c1c[nH]c2ccccc12)c1ccccc1	7	0	12	2	53	2	.	.
COc1ccc(CCn2c(C)cc(C(=O)CN3C(=O)C(=O)N(C4CCCC4)C3=O)c2C)cc1OC	-14	3	.	-2	.	.	.	.
CCOC(=O)[C@]12CCC=C1N(Cc1ccc3c(c1)OCO3)C(=O)[C@H](CC(=O)NCCC(C)C)C2	-1	-1	.	-19	.	.	.	.
CCN(CC)CCCN1C(=O)C(=O)/C(=C(/O)c2ccc(C)cc2)C1c1ccccn1 (stereo not drawn)	21	1	-24	-3	76	2	.	.
COc1ccc(-c2nn(-c3ccccc3)cc2C(=O)NC(=S)N2CCOCC2)cc1OC	-8	0	-19	-15	5	-19	.	.
CCCCN1C(=O)C(=O)NC[C@@H]1CC1CCCCC1	22	1	.	-24	.	.	.	.
CCc1ccc(OCCn2ccnc2)cc1	17	1	6	-5	6	9	.	.
O=C(O)/C=C/C(=O)Nc1ccc2c(c1)C(=O)c1ccccc1C2=O	8	1	-3	-7	83*	-5	41	50*
CN(C(=O)CSc1nc2ccc([N+](=O)[O-])cc2s1)C1CCS(=O)(=O)C1 (stereo not drawn)	-9	2	-5	5	83*	-8	70*	40*
COC(=O)CN1C(=O)N/C(=C/c2ccccc2OC)C1=O	-3	1	-17	-13	119*	-5	19	6
CN1C[C@@H]2[C@@H]3C(=O)N(Cc4ccccc4)C(=O)[C@@H]3[C@](C)(C1=O)N2C(=O)c1ccc(Br)cc1	9	1	.	-4	.	.	.	.
COc1ccc(C(=O)CN2CCN(CCN3C(=O)c4cccc5cccc(c45)C3=O)CC2)cc1	7	1	-32	-15	91*	-23	36	21*
C[C@@H](NC(=O)C1(c2ccccc2)CCN(C(=O)OC(C)(C)C)CC1)C(=O)N[C@@H](C(=O)O)c1ccccc1	-2	0	-14	2	87*	-6	13	10
O=C(NCC1CCN(C(=O)c2ccc([N+](=O)[O-])cc2)CC1)c1ccc([N+](=O)[O-])cc1	15	2	-24	-1	86*	-4	42	36*
N#C/C(=C\c1c(N2CCC(C(N)=O)CC2)nc2ccccn2c1=O)C(=O)NC1CCCCC1	12	1	-13	1	12	-4	.	.
Cc1ccc([C@@H]2CC=C(C(=O)O)[C@H](c3ccccc3F)N2S(=O)(=O)c2ccccc2C)cc1	10	0	30	-9	78*	-10	81*	1
COCCNC(=O)C(c1ccc(F)cc1)N(Cc1ccccc1)C(=O)CCC(=O)Nc1nccs1 (stereo not drawn)	16	12	16	8	78*	-13	80*	1
O=C(O)CCC(=O)Nc1nc2nc(-c3ccccc3)cc(-c3ccccc3)n2n1	9	0	-11	-1	109*	-15	25	15
C[C@H]1CN([C@@H](C)CO)C(=O)c2cccc(NC(=O)c3ccc(-c4nccs4)cc3)c2O[C@@H]1CN(C)C(=O)Nc1cccc2ccccc12	-12	1	-14	-6	10	-22	.	.
CCCCn1cnc2c(oc3ccccc32)c1=O	4	1	.	5	.	.	.	.
SMILES	CHO-K1 Ca PAM	M1 ag parental	OX1R antag-1	CHO-K1 Ca antag	OX1R antag-2	CHO parental Ca	OX1R HTRF confirm	CHO-K1 HTRF cnt
Cc1nc(NCc2ccco2)c2cn[nH]c2n1	4	1	.	-6	.	.	.	.
Cc1ccc(-n2cnc(N)c2C(=O)c2cccc([N+](=O)[O-])c2)cc1	10	1	-12	-9	6	-12	.	.
Cc1cc(NC(=O)NC(=O)c2ccccc2F)no1	6	2	15	0	7	-3	.	.
Cn1c(=O)c2cc(NC(=O)NCc3ccc(Cl)cc3Cl)ccc2n1Cc1ccc(F)cc1	-1	1	.	3	.	.	.	.
O=C(Nc1ccc(Cl)cc1)c1ccc2snnc2c1	6	4	1	-1	16	10	.	.
Cc1ccc2ncnc(Nc3ccc(C)c(C)c3)c2c1	7	0	-29	-11	78*	-13	42	12
COCCN(C(=O)CSc1nc2ccc(OC)cc2[nH]1)c1c(N)n(Cc2ccccc2)c(=O)[nH]c1=O	9	1	-15	-4	90*	-7	17	-4
CC1CCCC(C)N1C(=O)COC(=O)c1n[nH]c(=O)c2ccccc12 (stereo not drawn)	10	0	-14	-14	3	-19	.	.
Cn1c2ccccc2c2cc(/C=N/NC(=O)c3ccc(N)cc3)ccc21	-12	2	23	5	88*	-30	88*	8
CC(C)(OC(=O)c1ccc(C#N)cc1)c1cc2ccccc2c(=O)o1	-15	-1	-19	-10	4	-14	.	.
CCCCN(C(=O)c1c(C)noc1C)c1c(N)n(CCC)c(=O)[nH]c1=O	-8	0	-23	-3	-1	-11	.	.
CC(C)NC(=O)c1ccc2c(c1)S(=O)(=O)c1ccccc1C2=O	23	1	-4	-2	153*	-10	47	63*
C=CCNC(=S)N/N=C(\C)c1ccc(-n2ccnc2)cc1	17	0	0	0	13	0	.	.
Cn1ccnc1Sc1ccc(C(N)=O)cc1[N+](=O)[O-]	-1	2	4	-10	94*	5	38	32*
Cn1c2ccccc2c(=O)c2cc(C#Cc3ccccn3)ccc21	-2	1	29	-5	90*	-10	94*	11
COC(=O)/C=c1/s/c(=C(/C#N)C(=O)N2CCOCC2)n(-c2ccccc2)c1=O	12	0	-2	-4	118*	-7	38	49*
CC(c1ccco1)N(C(=O)c1ccccc1NS(=O)(=O)c1ccc(Cl)c([N+](=O)[O-])c1)c1ccccn1 (stereo not drawn)	11	9	24	-2	98*	18	52	10
Nn1c(SCC(=O)NNC(=O)c2ccccc2)nnc1-c1ccccc1F	3	1	4	-5	18	6	.	.
NS(=O)(=O)c1ccc(NN=C2CCN(Cc3ccccc3)CC2)c([N+](=O)[O-])c1	-4	0	8	5	83*	-3	19	7
CCOC(=O)N1CCC(N2CCCC(CO)(Cc3cccc(Cl)c3)C2)CC1 (stereo not drawn)	8	2	-20	-11	8	-20	.	.
